Measurements as given in ChEMBL document CHEMBL1821604, “Anticancer activity and cDNA microarray studies of a (RS)-1,2,3,5-tetrahydro-4,1-benzoxazepine-3-yl]-6-chloro-9H-purine, and an acyclic (RS)-O,N-acetalic 6-chloro-7H-purine” (Eur J Med Chem, 2011).

Legend:
Assay type in all cases: functional
HT-29 [1] = test: Upregulation of COL1A1 gene expression in human HT-29 cells at IC50 after 48 hrs by cDNA microarray technique relative to control
MCF7 [2] = test: Down regulation of FLJ35954 gene expression in human MCF7 cells at IC50 after 48 hrs by cDNA microarray technique relative to control
Summary of the method: (§1)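 Cells (8 × 10⁶) were cultured in DMEM with 10% heat-inactivated FBS at 37 °C under 5% CO₂. They were exposed for 48 h to compound at its IC₅₀, with DMSO-treated parallel cultures as controls (final DMSO ≤0.1% v/v). Total RNA was isolated by trizol/chloroform phase separation, RNeasy column cleanup and on-column DNase, then quantified by OD260/OD280. Expression was profiled by cDNA microarray relative to control.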

MCF7 [3] = test: Down regulation of DKFZp667G2110 gene expression in human MCF7 cells at IC50 after 48 hrs by cDNA microarray technique relative to control
Summary of the method: (§2)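 8 × 10⁶ cells exposed 48 h to compound at its IC50 concentration; total RNA isolated with trizol/chloroform and RNeasy columns including on-column DNase step; RNA quantified by OD 260/280; DMSO-treated cultures as control.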

HT-29 [4] = test: Upregulation of PDE4B gene expression in human HT-29 cells at IC50 after 48 hrs by cDNA microarray technique relative to control
HT-29 [5] = test: Upregulation of C20orf40 gene expression in human HT-29 cells at IC50 after 48 hrs by cDNA microarray technique relative to control
MCF7 [6] = test: Down regulation of EFHC2 gene expression in human MCF7 cells at IC50 after 48 hrs by cDNA microarray technique relative to control; summary of the method: as §1
MCF7 [7] = test: Down regulation of PGLYRP4 gene expression in human MCF7 cells at IC50 after 48 hrs by cDNA microarray technique relative to control
HT-29 [8] = test: Upregulation of PMP22 gene expression in human HT-29 cells at IC50 after 48 hrs by cDNA microarray technique relative to control
HT-29 [9] = test: Upregulation of AVIL gene expression in human HT-29 cells at IC50 after 48 hrs by cDNA microarray technique relative to control
HT-29 [10] = test: Down regulation of FLJ10786 gene expression in human HT-29 cells at IC50 after 48 hrs by cDNA microarray technique relative to control; summary of the method: as §1
HT-29 [11] = test: Down regulation of IL12RB2 gene expression in human HT-29 cells at IC50 after 48 hrs by cDNA microarray technique relative to control; summary of the method: as §1
HT-29 [12] = test: Down regulation of DNAJC5B gene expression in human HT-29 cells at IC50 after 48 hrs by cDNA microarray technique relative to control; summary of the method: as §1
MCF7 [13] = test: Upregulation of WBSCR27 gene expression in human MCF7 cells at IC50 after 48 hrs by cDNA microarray technique relative to control
MCF7 [14] = test: Upregulation of CD84 gene expression in human MCF7 cells at IC50 after 48 hrs by cDNA microarray technique relative to control
MCF7 [15] = test: Upregulation of NPAT gene expression in human MCF7 cells at IC50 after 48 hrs by cDNA microarray technique relative to control
MCF7 [16] = test: Upregulation of ADPN gene expression in human MCF7 cells at IC50 after 48 hrs by cDNA microarray technique relative to control
MCF7 [17] = test: Upregulation of LCN12 gene expression in human MCF7 cells at IC50 after 48 hrs by cDNA microarray technique relative to control
MCF7 [18] = test: Upregulation of MGC32020 gene expression in human MCF7 cells at IC50 after 48 hrs by cDNA microarray technique relative to control
HT-29 [19] = test: Down regulation of BENE gene expression in human HT-29 cells at IC50 after 48 hrs by cDNA microarray technique relative to control; summary of the method: as §2
HT-29 [20] = test: Down regulation of ORM1 gene expression in human HT-29 cells at IC50 after 48 hrs by cDNA microarray technique relative to control
HT-29 [21] = test: Down regulation of STK19 gene expression in human HT-29 cells at IC50 after 48 hrs by cDNA microarray technique relative to control
HT-29 [22] = test: Down regulation of TNPO1 gene expression in human HT-29 cells at IC50 after 48 hrs by cDNA microarray technique relative to control
HT-29 [23] = test: Down regulation of SNRP70 gene expression in human HT-29 cells at IC50 after 48 hrs by cDNA microarray technique relative to control
HT-29 [24] = test: Down regulation of D4S234E gene expression in human HT-29 cells at IC50 after 48 hrs by cDNA microarray technique relative to control; summary of the method: as §2
HT-29 [25] = test: Down regulation of FUS gene expression in human HT-29 cells at IC50 after 48 hrs by cDNA microarray technique relative to control; summary of the method: as §1
HT-29 [26] = test: Down regulation of PRP19 gene expression in human HT-29 cells at IC50 after 48 hrs by cDNA microarray technique relative to control
HT-29 [27] = test: Down regulation of OR4K15 gene expression in human HT-29 cells at IC50 after 48 hrs by cDNA microarray technique relative to control
HT-29 [28] = test: Down regulation of PRKAG1 gene expression in human HT-29 cells at IC50 after 48 hrs by cDNA microarray technique relative to control
MCF7 [29] = test: Upregulation of ANKRD35 gene expression in human MCF7 cells at IC50 after 48 hrs by cDNA microarray technique relative to control
MCF7 [30] = test: Upregulation of FLJ14075 gene expression in human MCF7 cells at IC50 after 48 hrs by cDNA microarray technique relative to control
MCF7 [31] = test: Upregulation of GALNT13 gene expression in human MCF7 cells at IC50 after 48 hrs by cDNA microarray technique relative to control
MCF7 [32] = test: Down regulation of C11orf8 gene expression in human MCF7 cells at IC50 after 48 hrs by cDNA microarray technique relative to control; summary of the method: as §2
MCF7 [33] = test: Down regulation of SPINK2 gene expression in human MCF7 cells at IC50 after 48 hrs by cDNA microarray technique relative to control
MCF7 [34] = test: Down regulation of THC2438856 gene expression in human MCF7 cells at IC50 after 48 hrs by cDNA microarray technique relative to control
MCF7 [35] = test: Down regulation of THC2441203 gene expression in human MCF7 cells at IC50 after 48 hrs by cDNA microarray technique relative to control
HT-29 [36] = test: Upregulation of TUBB4 gene expression in human HT-29 cells at IC50 after 48 hrs by cDNA microarray technique relative to control
HT-29 [37] = test: Upregulation of C1orf24 gene expression in human HT-29 cells at IC50 after 48 hrs by cDNA microarray technique relative to control
HT-29 [38] = test: Down regulation of CARHSP1 gene expression in human HT-29 cells at IC50 after 48 hrs by cDNA microarray technique relative to control; summary of the method: as §2

SMILES: COC(CN(c1ccccc1CO)S(=O)(=O)c1ccccc1[N+](=O)[O-])n1cnc2ncnc(Cl)c21 (racemic)
- fold change (FC) (HT-29 [1]): 4.97
- fold change (FC) (MCF7 [2]): -2.06
- fold change (FC) (MCF7 [3]): -2.15
- fold change (FC) (HT-29 [4]): 3.84
- fold change (FC) (HT-29 [5]): 2.56
- fold change (FC) (MCF7 [6]): -2.27
- fold change (FC) (MCF7 [7]): -2.45
- fold change (FC) (HT-29 [8]): 2.54
- fold change (FC) (HT-29 [9]): 2.46
- fold change (FC) (HT-29 [10]): -2.04
- fold change (FC) (HT-29 [11]): -2.3
- fold change (FC) (HT-29 [12]): -2.49
- fold change (FC) (MCF7 [13]): 3.59
- fold change (FC) (MCF7 [14]): 3.37
- fold change (FC) (MCF7 [15]): 2.68
- fold change (FC) (MCF7 [16]): 2.37
- fold change (FC) (MCF7 [17]): 2.24
- fold change (FC) (MCF7 [18]): 2.09

SMILES: O=C(OCC1c2ccccc2-c2ccccc21)N1CC(n2cnc3c(Cl)ncnc32)OCc2ccccc21 (racemic)
- fold change (FC) (HT-29 [19]): -2.14
- fold change (FC) (HT-29 [20]): -2.19
- fold change (FC) (HT-29 [21]): -2.34
- fold change (FC) (HT-29 [22]): -2.5
- fold change (FC) (HT-29 [23]): -2.78
- fold change (FC) (HT-29 [24]): -2.91
- fold change (FC) (HT-29 [25]): -2.99
- fold change (FC) (HT-29 [26]): -3.33
- fold change (FC) (HT-29 [27]): -3.6
- fold change (FC) (HT-29 [28]): -3.98
- fold change (FC) (MCF7 [29]): 6.08
- fold change (FC) (MCF7 [30]): 4.84
- fold change (FC) (MCF7 [31]): 3.23
- fold change (FC) (MCF7 [32]): -2.88
- fold change (FC) (MCF7 [33]): -3.01
- fold change (FC) (MCF7 [34]): -3.05
- fold change (FC) (MCF7 [35]): -3.19
- fold change (FC) (HT-29 [36]): 3.23
- fold change (FC) (HT-29 [37]): 2.44
- fold change (FC) (HT-29 [38]): -2.12
